# Bioassay records as filed in PubChem BioAssay.
# An excerpt weighted towards active compounds, which were near 0.55% of everything screened.
# OXTR potentiator: potentiators of human oxytocin receptor. P30559. CHO-OTR cells, Fluo-8 calcium fluorescence, potentiator mode; 0% = oxytocin EC15, 100% = EC100. activation, % at 3 µM. actives 0.061% (n = 320,000). AID 2445;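 active means activation above that plate's cutoff, the mean activation of tested compounds plus 3 SD, cut at about 6.6% in these data, passing the limit was not always enough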
#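 Material: human OTR in CHO cells. Compound: 3.0 µM, one dose. Timing: compound 6 min at room temperature before oxytocin, 100 s read. Evaluation: % activation of max/min ratio relative to oxytocin controls. Replication: single well per compound, singlicate. Signal: Fluo-8 calcium dye fluorescence.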
# TRPN1 ag: activates the zebrafish TRPN1 channel; HEK293 zebrafish TRPN1-YFP, Fluo-8 calcium fluorescence; 100% = response to 87 µM carbachol; activation, % at 3 µM; actives 0.18% (n = 220,000); AID 1424;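 active means activation above its plate's cutoff, the mean activation of test wells on that plate plus 3 SD, cut at about 19% in these data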
#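 Material: zebrafish TRPN1-YFP in HEK293 cells; Doses: single test compound dose, 3 µM nominal, 0.3% DMSO; Timing: dye loading 1 h at 37 °C, then 30 min room temperature; Technique: intracellular calcium fluorescence with Fluo-8; Benchmarks: high carbachol 87 µM, low DMSO alone.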
# TRPML3 agonist: agonists of human TRPML3 channel. HEK293 TRPML3-YFP, Fluo-8 calcium fluorescence; 100% = the carbachol control signal. actives 0.29% (n = 220,000). Q8TDD5. activation, % at 3 µM;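 active means activation above its plate's cutoff, the mean activation of the plate's test wells plus 3 SD, cut at about 12% in these data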
#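 Material: HEK293 cells stably carrying human TRPML3-YFP; compound dosing: single dose, 3 µM final nominal compound, 0.3% DMSO final; incubation: 1-h 37 °C dye load, 5-s basal, 120-s post-compound reads; technique: Fluo-8 intracellular calcium fluorescence, excitation 470-495 nm, emission 515-575 nm; read-out basis: percent activation from peak-to-basal fluorescence ratio, scaled between DMSO and carbachol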
# V1R ag counter: counter-screen for oxytocin receptor agonists: human V1a receptor agonists; P37288; CHO-V1R cells, Fluo-8 calcium fluorescence, agonist mode; 0% DMSO, 100% 3 nM vasopressin; activation, % at 3 µM; actives 0.25% (n = 320,000); AID 2797;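 active means activation above the mean activation of all tested compounds plus 3 SD, per screening run, cut at about 20% in these data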;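 further: signal is peak over basal fluorescence ratio across a 100 second FLIPR read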
# OXTR agonist: activates the human oxytocin receptor. activation, % at 3 µM. P30559. CHO-OTR cells, Fluo-8 calcium fluorescence; normalized: DMSO 0%, oxytocin 100%. actives 0.32% (n = 320,000);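 active means activation above the mean of all tested compounds plus 3 SD, cutoff set per screening run, cut at about 20% in these data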;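 further: peak over basal fluorescence ratio from a 100 s FLIPR kinetic read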
# A number is an active result; i = inactive; nt = not tested or not shown.
SMILES,OXTR potentiator,TRPN1 ag,TRPML3 agonist,V1R ag counter,OXTR agonist
CCN(CC)c1ccc(/C=C(\C#N)C(=O)c2ccc(Br)cc2)cc1,i,i,i,69.9,133.0
Cc1c(NC(=S)NC(=O)Cc2ccccc2)cccc1C(=O)O,i,i,i,i,i
C=CCN(CC=C)S(=O)(=O)c1ccc2nc(NC(=O)C(C)C)sc2c1,i,i,i,22.1,29.4
COc1cc(C(=O)NCC(c2cccs2)N2CCOCC2)cc(Br)c1OCc1ccccc1 (configuration not stated),i,nt,nt,i,i
COc1ccc(S(=O)(=O)N2CCOCC2)cc1Br,i,i,i,i,i
C=C1CCC(OC(C)=O)C2(C)CCC3C(C)C(=O)OC3C12O (configuration not stated),i,nt,nt,i,i
COc1ccc(S(=O)(=O)N2CCOCC2)cc1N(C)S(=O)(=O)c1ccc(C)cc1,i,nt,nt,i,i
CC(C)c1ccc(/C=C2\CC/C(=C\C=N\N(C)C)C2=O)cc1,i,i,i,i,i
N#CC(C#N)=C1C=C2C=C(N3CCOCC3)CCC2CC1 (configuration not stated),nt,169.4,73.9,nt,nt
CC(=O)Oc1c(S(=O)(=O)c2ccc(C)cc2)c(C)nn1C(C)(C)C,i,i,i,i,i
CC1=C(C(N)=O)C(c2ccc(Br)cc2)n2nc(CCCO)nc2N1 (configuration not stated),i,nt,nt,i,i
Cc1ccc(C)c(C(=O)N(Cc2nc(-c3ccc(Cl)cc3)no2)C(C)C)c1,i,i,28,i,i
CCCN1C(=O)/C(=C/c2c(N3CCNC(=O)C3CC(=O)OC)nc3c(C)cccn3c2=O)SC1=S (configuration not stated),nt,31.0,i,nt,nt
Cc1cccc(N2C(=O)C(O)=C(C(=O)c3cccs3)C2c2ccc(C(C)C)cc2)n1 (configuration not stated),i,i,i,33,33
N#Cc1ncccc1CCc1cccc(Cl)c1,i,nt,nt,i,i
CCOC(=O)c1ccc(NC(=S)N2CCSC2c2ccc(Br)cc2)cc1 (configuration not stated),i,i,i,37,48
O=c1c2ccccc2ncn1CCCCOc1ccc(Br)cc1,i,i,i,i,i
CCOC(=O)c1ccc(NC(=S)N2CCSC2c2ccc(Cl)cc2)cc1 (configuration not stated),i,i,i,39.0,37.5
Cc1ccc(S(=O)(=O)N/N=C/c2ccc(OC3CSC3)cc2)cc1,i,20,13,40,24
CCCN1C(=O)/C(=C/c2c(N3CCNC(=O)C3CC(=O)OCC)nc3c(C)cccn3c2=O)SC1=S (configuration not stated),i,28,12,i,i
COc1cccc(C(=O)N[C@@H](C)C(=O)N2CCC3(CC2)NCCc2[nH]cnc23)c1,i,nt,nt,i,i
CCCn1c2ccccc2c2cnn(CC(=O)NCCCN3CCCC(C)C3)c(=O)c21 (configuration not stated),i,nt,nt,i,i
CCOc1cc(CNCCc2ccc(S(N)(=O)=O)cc2)cc(Cl)c1OCc1ccccc1,i,i,i,22,37
CC1(C)CC(=O)c2c(O)cc(OCC(=O)Nc3ccc(CCO)cc3)cc2O1,i,nt,nt,i,i
CC1(C(=O)NCc2ccc(Cl)c(Cl)c2)Oc2cccnc2NC1=O (configuration not stated),i,i,i,21,25
CN(C)c1ccc(/C=C2\Oc3ccc(C#Cc4cccc(N)c4)cc3C2=O)cc1,i,nt,nt,41.4,41.4
CCN(CC)c1ccc(/C=C2\C(=O)c3ccc(C(=O)O)cc3C2=O)cc1,i,68.7,23.5,65.6,160.8
CCC1=NN2C(=N)/C(=C/c3cc(C)n(Cc4ccccc4)c3C)C(=O)N=C2S1,i,i,i,69.4,52.7
